Compound activity: PubChem, The Scripps Research Institute Molecular Screening Center
CHRM5 PAM = potentiates acetylcholine response at human M5 receptor; activation, % at 3 µM; CHO-K1 hM5, Fluo-8 calcium, ACh EC20 PAM; 0% = ACh EC20, 100% = ACh EC100; P08912; 0.3% of 360,000 active;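 active = activation above the run cutoff, the mean activation of all test compounds plus 3 SD, cut at about 18% in these data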
Target sequence (P08912 whole entry, looked up): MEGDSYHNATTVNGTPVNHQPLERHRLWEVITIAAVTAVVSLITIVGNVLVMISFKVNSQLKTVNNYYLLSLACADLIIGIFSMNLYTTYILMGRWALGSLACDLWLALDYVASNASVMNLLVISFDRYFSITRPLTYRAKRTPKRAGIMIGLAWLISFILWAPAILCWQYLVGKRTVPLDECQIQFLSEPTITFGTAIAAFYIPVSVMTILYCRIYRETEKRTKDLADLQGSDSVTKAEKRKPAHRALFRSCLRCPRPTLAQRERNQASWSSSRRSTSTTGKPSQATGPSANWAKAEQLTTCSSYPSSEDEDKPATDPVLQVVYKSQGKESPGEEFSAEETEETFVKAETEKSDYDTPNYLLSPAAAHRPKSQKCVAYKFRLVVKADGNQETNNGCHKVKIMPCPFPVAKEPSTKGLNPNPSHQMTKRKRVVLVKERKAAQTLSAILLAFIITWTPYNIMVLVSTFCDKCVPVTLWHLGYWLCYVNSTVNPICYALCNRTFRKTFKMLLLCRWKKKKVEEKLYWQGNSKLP
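Probe or stimulus: acetylcholine, EC20 level; Assay system: human M5 receptor in CHO-K1 cells; Schedule: compound preincubation 140 s before EC20 acetylcholine addition; Technique: intracellular calcium via Fluo-8 fluorescence; Dosing: single-point, 3 µM nominal; Read-out basis: percent activation from peak-over-basal fluorescence ratio, scaled EC20-to-EC100 acetylcholine; Repeats: one well per compound, no replicates.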
M1 PAM parental = nonselective activator or artifact in parental CHO-K1 calcium assay | ATP EC20, Fluo-8 calcium fluorescence; 0% at ATP EC20, 100% at ATP max | activation, % at 3 µM | 0.02% of 360,000 active;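 active = activation above the run cutoff, the mean activation of all test compounds plus 3 SD, cut at about 40% in these data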;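 note: peak over basal fluorescence ratio in a 140 s read after ATP addition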
CHRM5 agonist = CHRM5 agonism in calcium assay | 0.19% of 360,000 active | P08912 | CHO-K1 hM5 cells, Fluo-8 calcium fluorescence; 0% DMSO wells, 100% maximal acetylcholine response | activation, % at 3 µM;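 active = activation above the run's mean over test compounds plus 3 SD, cut at about 23% in these data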;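 note: signal is peak over basal fluorescence ratio across the kinetic read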
M5 antag = CHRM5 antagonism in calcium assay; P08912; CHO-hM5 cells, Fluo-8 calcium fluorescence, ACh EC80; inhibition, % at 3 µM; 0.59% of 360,000 active;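 active = inhibition above a per-plate cutoff, the mean of that plate's test compounds plus 3 SD, cut at about 27% in these data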
M1 ag parental = M1 agonist counterscreen hit in parental CHO-K1 cells; Fluo-8 calcium fluorescence; scaled to maximal ATP response, vehicle zero; 0.48% of 360,000 active; activation, % at 3 µM; AID 602248; in the data active = activation above about 15%;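 note: untransfected CHO-K1 host cells lacking M1 receptor as counterscreen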
CHO-K1 Ca antag = counter-screen for M1 antagonists: effect in parental CHO-K1 cells | 0.6% of 360,000 active | AID 602250 | ATP-induced calcium, Fluo-8 fluorescence | inhibition, % at 3 µM;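 active = inhibition above a per-plate cutoff, the plate's mean sample inhibition plus 3 SD, cut at about 24% in these data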
Large screens that a line does not name were inactive. Compounds with a hit are over-represented: about 1.7% of the library has one in this group of screens.

CC(C)c1nc(=S)n(-c2ccccc2)[nH]1	CHO-K1 Ca antag 28.2
COc1ccc(Cl)cc1C(=O)Nc1ccc(OCC(=O)N2CCOCC2)cc1	CHRM5 PAM 18
Cc1ccc(N2C(=O)[C@@H]3[C@H](C2=O)C2c4ccccc4C=NN2[C@@H]3C(=O)c2ccc(Cl)cc2)cc1 (stereo partly specified)	M5 antag 26.9
CC(C)Cn1c(NCCN(C)C)nc2c1c(=O)[nH]c(=O)n2C	none
Oc1ccc(Cl)cc1C1=NNC(c2cc(Br)cc3c2OCOC3)C1 (stereo unspecified)	CHRM5 PAM 21
C=CCNC(=O)COc1ccc(Oc2ccccc2)cc1	none
O=S1(=O)C[C@H](N2CCCC2)[C@@H](COCc2ccccc2)N1	CHO-K1 Ca antag 25
O=C(Nc1ccc(OCC(F)(F)C(F)F)c(C(F)(F)F)c1)c1ccccc1	none
CC(C)C(=O)Nc1cccc(C(=O)NCc2ccc(S(N)(=O)=O)cc2)c1	none
COc1ccc(C(=O)NC2CCc3ccccc32)cc1OC1CCN(C(C)C)CC1 (stereo unspecified)	M5 antag 28
Cc1ccc(C2=NN(S(C)(=O)=O)C(c3ccc4c(c3)OCO4)C2)cc1 (stereo unspecified)	none
CCN(CC)CCn1c(NCc2cccc(OC)c2OC)nc2ccccc21	M5 antag 31
COc1cc(C2N(c3ccc(Cl)cc3)C(=O)C3CCCN32)cc(OC)c1OC (stereo unspecified)	none
FC(F)(F)c1cc(C(F)(F)F)c2ccc(N3CCN(c4ccc(Cl)cc4)CC3)nc2n1	none
Nc1nc(Nc2cccc(F)c2)nc(NCCO)c1[N+](=O)[O-]	M1 ag parental 15
O=C(NCc1ccccc1)C(C(=O)c1ccc(F)cc1)n1ccccc1=O (stereo unspecified)	none
Cc1ccc(C(=O)NNC(=S)NC(=O)c2ccco2)cc1	M1 ag parental 21
Cc1nc(-c2ccc(Cl)cc2)sc1C1(C)CC(c2ccc(OC(F)(F)F)cc2)=NO1 (stereo unspecified)	none
Cc1ccccc1N(CC(=O)N/N=C/c1ccc(Cl)cc1)C(=O)c1ccccc1	CHO-K1 Ca antag 26
Cc1ccccc1C(=O)NNC(=S)NC(=O)c1ccccc1	M1 ag parental 55
Cc1[nH][nH]c(=O)c1C=NCc1cccnc1	none
CCOc1cc(/C=C2\SC(=O)N(CC(=O)Nc3ccccc3F)C2=O)cc([N+](=O)[O-])c1O	CHRM5 PAM 23
COc1ccc(-n2c(-c3ccc(Cl)cc3)c[n+]3c2CCc2ccccc2-3)cc1	none
CNC[C@@H](CC1CCCCC1)NC[C@H](CC(C)C)NCCc1cccc(C(F)(F)F)c1	none
Nc1nc(SCC(=O)Nc2ccc(OC(F)(F)F)cc2)[nH]c(=O)c1NC(=O)c1ccc(Br)o1	M5 antag 34
O=C(Nc1ccccc1F)c1cc2c(s1)-c1ccccc1S(=O)(=O)C2	none
O=C(NCc1cccnc1)C(=O)NCC1OCCN1S(=O)(=O)c1ccccc1 (stereo unspecified)	none
O=C(/C=C/Nc1ccccc1)c1ccc(Oc2ncccn2)cc1	CHO-K1 Ca antag 26.5
CC(C)(C)C(=O)/C=c1\s/c(=C\c2ccc(-c3ccc([N+](=O)[O-])cc3)o2)c(=O)n1CC(=O)NC(N)=O	M5 antag 32.5, M1 ag parental 15.9, CHO-K1 Ca antag 26.5
Cn1c(=O)oc2cc(S(=O)(=O)N3CCCC(C(=O)NCc4cccs4)C3)ccc21 (stereo unspecified)	CHO-K1 Ca antag 27
CC(=O)Nc1cccc(C(=O)/C=C/c2ccc(N(C)C)cc2)c1	CHRM5 agonist 73.6, M5 antag 34.4, M1 ag parental 87.4, CHO-K1 Ca antag 44.4
O=C(Nc1ccc(Cl)cc1)N1CCC(c2nc(-c3ccc(F)cc3)no2)CC1	M5 antag 47
Cc1ccccc1N(CC(=O)N/N=C/c1ccc(F)cc1)C(=O)c1ccccc1	none
COC(=O)c1ccccc1NC(=O)COc1ccc2c(c1)OCO2	CHO-K1 Ca antag 30
COc1cccc(N2CCN(C(=O)c3cccc(NC4=NC5CS(=O)(=O)CC5S4)c3)CC2)c1 (stereo unspecified)	CHO-K1 Ca antag 24
CCn1nc(NS(=O)(=O)c2ccc(NC(C)=O)cc2)c2cc3cc(C)ccc3nc21	none
O=C(O)CCCn1ccc2cc(S(=O)(=O)N3CCCC3)ccc21	none
COc1cccc(CN2CC(C(=O)NCCOc3ccccc3F)CCC2=O)c1 (stereo unspecified)	none
CCN(c1ccccc1)S(=O)(=O)c1cc(C(=O)OC(C)C(=O)Nc2ccc3c(c2)OCCO3)ccc1C (stereo unspecified)	none
CCC(Oc1ccccc1)C(=O)OCC(=O)Nc1sccc1C(N)=O (stereo unspecified)	M1 ag parental 17
CCC(C)NC(=O)C1c2ccccc2C(=O)N1Cc1ccccc1OC (stereo unspecified)	CHRM5 PAM 30
CCN1CCN(C(=O)c2ccc3c(c2)N(Cc2ccccc2F)C(=O)c2ccccc2S3(=O)=O)CC1	none
O=C(NC(NC(=S)Nc1cccc(C(=O)O)c1)C(Cl)(Cl)Cl)OCc1ccccc1 (stereo unspecified)	none
COc1cc(C(=O)Nc2cccc(NC(=O)c3ccccc3)c2)cc(OC)c1OC	M5 antag 30
CC(C)(C)NC(=O)C(c1cccs1)N(Cc1ccc(F)cc1)C(=O)c1csnn1 (stereo unspecified)	M5 antag 37
CCCCc1nc2sc3c(c2c(=O)[nH]1)CC(C)(C)OC3	none
Cc1ccc(CCNS(=O)(=O)c2ccc3c(c2)NC(=O)CCS3)cc1	none
CC(C)c1ccc(/C=C/C(=O)NC(=S)NN2CCOCC2)cc1	none
O=C(O)c1cccc(-c2ccc(/C=N/Nc3ccc([N+](=O)[O-])cc3)o2)c1	CHRM5 agonist 34.2, M5 antag 34.1, M1 ag parental 18.0
Cc1occc1C(=O)NNC(=O)Nc1ccc(Cl)c(Cl)c1	none
CN(C)CCCN(C(=O)CCc1ccccc1)c1nc2c(F)cccc2s1	M1 ag parental 18
COc1cc2c(cc1OC)CN(C(=S)Nc1ccccc1)CC2	none
CCNC(=O)C1(C)CCCN1C(=O)c1cc(OC)c(OC)c(OC)c1 (stereo unspecified)	none
Cc1nnc(C)c2c(C)n(Cc3ccc4c(c3)OCO4)c(C)c12	CHO-K1 Ca antag 24
CN(Cc1cccc2cnccc12)C(=O)CCc1nnc(CCc2ccccc2)o1	M1 ag parental 16.7
COc1ccccc1NC(=O)Nc1nc(C(C)(C)C)cs1	M1 ag parental 31
CCN1/C(=C\C=C(C(C)=O)C(C)=O)Sc2ccccc21	M1 ag parental 17
COc1ccc(C(=O)NCc2cccs2)cc1S(=O)(=O)N1CCOCC1	none
Cc1c(C#N)c(O)n(CCO)c(=O)c1N=Nc1ccccc1	none
CC1CCN(CC(=O)Nc2ccc(S(=O)(=O)N3CCCC(C)C3)cc2)CC1 (stereo unspecified)	M1 ag parental 18
Cc1ccc(OCCN2CCN(c3ncnc4sc(C)c(C)c34)CC2)cc1	M5 antag 32
